ChEMBL document CHEMBL1139862, “Malaria-infected mice are cured by a single dose of novel artemisinin derivatives” (2007)

Legend:
Format in all cases: functional
[1] = tested on: Mus musculus; test: Survival of Plasmodium berghei GFP infected mice (Mus musculus) at 10 mg/kg, subcutaneous after single dose
In short: (§1)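 Single subcutaneous dose given on day 1 after infection; vehicle Tween 80 (70%)/ethanol (30%), then 10× dilution with water. Three animals per dimer group. Read-out is average survival in days after infection. Mice alive at day 30 were sacrificed, and if no parasites were detected they were counted cured. Parasitemia was measured by flow cytometry.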

[2] = tested on: Mus musculus; test: Survival of Plasmodium berghei GFP infected mice (Mus musculus) at 3 mg/kg, subcutaneous after single dose; in short: as §1
[3] = tested on: Mus musculus; test: Survival of Plasmodium berghei GFP infected mice (Mus musculus) at 30 mg/kg, peroral after three doses; details: route oral
In short: as §1, with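 “Three consecutive daily oral doses starting” for “Single subcutaneous dose given on”, “Survivors” for “Mice alive”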

[4] = tested on: Mus musculus; test: Survival of Plasmodium berghei GFP infected mice (Mus musculus) at 30 mg/kg, subcutaneous after single dose; in short: as §1

| Structure (SMILES) | Survival [1] | Survival [2] | Survival [3] | Survival [4] |
| --- | --- | --- | --- | --- |
| C[C@H]1[C@H](OC(=O)CCC(=O)O)O[C@@H]2O[C@@]3(C)CC[C@H]4[C@H](C)CC[C@@H]1[C@@]24OO3 [ARTESUNATE] | 8.6 days | 7.3 days | 7.5 days | 9.1 days |
| C[C@H]1[C@@H](CC(CNc2ccccc2)C[C@H]2O[C@@H]3O[C@@]4(C)CC[C@H]5[C@H](C)CC[C@@H]([C@H]2C)[C@@]35OO4)O[C@@H]2O[C@@]3(C)CC[C@H]4[C@H](C)CC[C@@H]1[C@@]24OO3 (some centres not stated) | 12.3 days | 8 days |  | >30 days |
| C[C@H]1[C@@H](CC(O)(COCc2ccncc2)C[C@H]2O[C@@H]3O[C@@]4(C)CC[C@H]5[C@H](C)CC[C@@H]([C@H]2C)[C@@]35OO4)O[C@@H]2O[C@@]3(C)CC[C@H]4[C@H](C)CC[C@@H]1[C@@]24OO3 (some centres not stated) | 13.3 days | 9.7 days | >30 days | 15 days |
| C[C@H]1[C@@H](CC(C[C@H]2O[C@H]3O[C@@]4(C)CC[C@H]5[C@H](C)CC[C@@H]([C@H]2C)[C@@]35OO4)C(=O)NNC(=O)c2ccncc2)O[C@@H]2O[C@@]3(C)CC[C@H]4[C@H](C)CC[C@@H]1[C@@]24OO3 (some centres not stated) | 10 days | 9 days | 7 days | >30 days |
| C[C@H]1[C@@H](CC(C[C@H]2O[C@H]3O[C@@]4(C)CC[C@H]5[C@H](C)CC[C@@H]([C@H]2C)[C@@]35OO4)C(=O)NC(C)(C)C)O[C@@H]2O[C@@]3(C)CC[C@H]4[C@H](C)CC[C@@H]1[C@@]24OO3 (some centres not stated) | 25.3 days | 14 days | 14.7 days | >30 days |
| C[C@H]1[C@@H](CC(C[C@H]2O[C@H]3O[C@@]4(C)CC[C@H]5[C@H](C)CC[C@@H]([C@H]2C)[C@@]35OO4)C(=O)NCc2ccccc2)O[C@@H]2O[C@@]3(C)CC[C@H]4[C@H](C)CC[C@@H]1[C@@]24OO3 (some centres not stated) | 15 days | 12.3 days | 12.7 days | >30 days |
| Cc1ccc(COCC(C[C@H]2O[C@@H]3O[C@@]4(C)CC[C@H]5[C@H](C)CC[C@@H]([C@H]2C)[C@@]35OO4)C[C@H]2O[C@@H]3O[C@@]4(C)CC[C@H]5[C@H](C)CC[C@@H]([C@H]2C)[C@@]35OO4)cc1 (some centres not stated) | 10 days | 8 days | >30 days | 27 days |
